From ChEMBL document CHEMBL1157014, “Synthesis, characterization and biological evaluation of some thiourea derivatives bearing benzothiazole moiety as potential antimicrobial and anticancer agents” (Eur J Med Chem, 2010) come the findings set out here.

Each structure is given as a SMILES string. ≈ marks a conversion by molar mass, not a printed value.

For assay [1], the system named is Nakaseomyces glabratus. Description: Antifungal activity against Candida glabrata ATCC 32554 after 48 hrs by browth microdilution assay. It is filed as functional. The conditions noted are these: ATCC 32554, 48 h. A digest of the protocol: (§1)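 Yeast colonies suspended in 0.9% saline and adjusted to McFarland 0.5, then tested by CLSI broth microdilution. Compounds in DMSO, diluted with distilled water to 3.125–100 µg/ml, with DMSO as negative control and nystatin as reference. Incubation at 37 °C, read after 48 h. MIC is the lowest concentration with no visible growth.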
(Broth dilution looks for growth in wells or tubes with falling amounts of substance.)

Assay [2] deals with Escherichia coli. Description: microbe, parasite or virus in culture. The conditions noted are these: ATCC 25922, 24 h.
The test system of assay [3] is Candida albicans. The assay is described as follows: Antifungal activity against Candida albicans ATCC 90028 after 48 hrs by browth microdilution assay. It is filed as functional. Particulars: ATCC 90028, 48 h. A digest of the protocol:
as §1

Assay [4] concerns MCF7. Description: Cytotoxicity against human MCF7 after 24 hrs by MTT assay. It is filed as functional, cell-based. Particulars: MCF7, 24 h. Put shortly:
(§2)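 Cells grown in MEM with 10% FBS and 1% glutamine at 5% CO2, seeded at 1.0×10^4 cells. Exposed to compounds at 1–100 µM in medium containing 0.1% DMSO for 24 h at 37 °C. MTT (1 mg/ml) added for 5 h at 37 °C, then DMSO added and absorbance read at 540 nm. Run in triplicate; IC50 determined.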
A general note: Tetrazolium dyes change colour on reduction, which living cells bring about.

For assay [5], the system named is Enterococcus faecalis. Description: Antibacterial activity against Enterococcus faecalis ATCC 29212 after 24 hrs by browth microdilution assay. Particulars: ATCC 29212, 24 h. Type of assay: functional. Put shortly: (§3)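 Broth microdilution per CLSI. Colonies suspended in 0.9% saline and adjusted to McFarland 0.5. Compounds dissolved in DMSO, diluted with distilled water to 100, 50, 25, 12.5, 6.25 and 3.125 µg/ml, with DMSO as negative control. Gentamycin (Gram-negative) and amikacin (Gram-positive) served as reference drugs. Incubation at 37 °C for 24 h. MIC taken as the lowest concentration preventing visible growth.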

Assay [6] deals with Candida tropicalis. The assay is described as follows: Antifungal activity against Candida tropicalis ATCC 20336 after 48 hrs by browth microdilution assay. Type of assay: functional. Particulars: ATCC 20336, 48 h. Put shortly:
as §1

In assay [7] the test system is MCF7. Description: Cytotoxicity against human MCF7 after 72 hrs by MTT assay. It is filed as functional, cell-based. Particulars: MCF7, 72 h. Put shortly:
(§4)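 MCF-7 cells in MEM with 10% FBS at 5% CO2 were exposed to compounds (1–100 µM, 0.1% DMSO vehicle) for 48 or 72 h before MTT read-out. IC50 values came from the MTT assay.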

The subject of assay [8] is Proteus vulgaris. Description: Antibacterial activity against Proteus vulgaris ATCC 13315 after 24 hrs by browth microdilution assay. Particulars: ATCC 13315, 24 h. Type of assay: functional. Put shortly:
as §3

Assay [9] has as its system Enterobacter cloacae. Description: Antibacterial activity against Enterobacter cloacae ATCC 13047 after 24 hrs by browth microdilution assay. It is filed as functional. Particulars: ATCC 13047, 24 h. Put shortly:
as §3

Assay [10] relates to Staphylococcus aureus. The assay is described as follows: Antibacterial activity against Staphylococcus aureus ATCC 29213 after 24 hrs by browth microdilution assay. It is filed as functional. Particulars: ATCC 29213, 24 h. A digest of the protocol:
as §3

The test system of assay [11] is Staphylococcus epidermidis. Description: Antibacterial activity against Staphylococcus epidermidis ATCC 12228 after 24 hrs by browth microdilution assay. It is filed as functional. Particulars: ATCC 12228, 24 h. Put shortly:
as §3

Assay [12] deals with Pseudomonas aeruginosa. The assay is described as follows: Antibacterial activity against Pseudomonas aeruginosa ATCC 27853 after 24 hrs by browth microdilution assay. The conditions noted are these: ATCC 27853, 24 h. It is filed as functional. Put shortly:
as §3

In assay [13] the test system is MCF7. Description: Cytotoxicity against human MCF7 after 48 hrs by MTT assay. Type of assay: functional, cell-based. Particulars: MCF7, 48 h. A digest of the protocol:
as §4

Assay [14] relates to Pichia kudriavzevii. Description: Antifungal activity against Candida krusei ATCC 6268 after 48 hrs by browth microdilution assay. It is filed as functional. The conditions noted are these: ATCC 6268, 48 h. A digest of the protocol:
as §1

In assay [15] the test system is HeLa. The assay is described as follows: Cytotoxicity against human HeLa after 24 hrs by MTT assay. It is filed as functional, cell-based. A digest of the protocol:
as §2

In assay [16] the test system is Staphylococcus aureus (ATCC 25923). The assay is described as follows: Antibacterial activity against Staphylococcus aureus ATCC 25923 after 24 hrs by browth microdilution assay. The conditions noted are these: ATCC 25923, 24 h.

On to `Nc1ccc2sc(NC(=S)NC(=O)N3CCOCC3)nc2c1`, for which the MIC in [1] amounted to 15 mg/L (≈ 44.5 µM); in assay [2], 20 mg/L (≈ 59.3 µM); in assay [3], 20 mg/L (≈ 59.3 µM); in assay [5], 50 mg/L (≈ 148 µM); in assay [6], 20 mg/L (≈ 59.3 µM); in [8] it was 20 mg/L (≈ 59.3 µM). Also, the MIC in assay [9] was found to be 25 mg/L (≈ 74.1 µM); in assay [10], 25 mg/L (≈ 74.1 µM); in [11], 20 mg/L (≈ 59.3 µM); in assay [12] it was 50 mg/L (≈ 148 µM); in assay [14], 25 mg/L (≈ 74.1 µM); in assay [16] it was 50 mg/L (≈ 148 µM). Also, the IC50 in assay [4] came out at 26.4 µM; in [7], 17.1 µM; in assay [13] it was 19.2 µM; in assay [15], 45.3 µM.

Consider `O=C(NC(=S)Nc1nc2cc(Br)ccc2s1)c1cccs1`, for which the MIC in assay [2] was determined as 25 mg/L (≈ 62.8 µM); in assay [8] it was 50 mg/L (≈ 126 µM); in [9], 50 mg/L (≈ 126 µM); in assay [12] it was 25 mg/L (≈ 62.8 µM). Also, the IC50 in assay [4] was found to be 24.2 µM; in [7] it was 12.1 µM; in assay [13], 15.7 µM; in assay [15] it was 46.5 µM.

With `O=C(NC(=S)Nc1nc2cc([N+](=O)[O-])ccc2s1)N1CCOCC1`, the MIC in assay [1] was determined as 5 mg/L (≈ 13.6 µM); in assay [2] it was 15 mg/L (≈ 40.8 µM); in assay [3] it was 15 mg/L (≈ 40.8 µM); in assay [5], 10 mg/L (≈ 27.2 µM); in [6], 5 mg/L (≈ 13.6 µM); in [8], 20 mg/L (≈ 54.4 µM). Moreover, the MIC in [9] is 15 mg/L (≈ 40.8 µM); in [10], 25 mg/L (≈ 68 µM); in assay [11], 10 mg/L (≈ 27.2 µM); in assay [12], 25 mg/L (≈ 68 µM); in assay [14], 20 mg/L (≈ 54.4 µM); in [16], 20 mg/L (≈ 54.4 µM). For the same compound, the IC50 is 31 µM in assay [4] and 54.8 µM in assay [15].

In the case of `O=C(NC(=S)Nc1nc2cc(Br)ccc2s1)N1CCOCC1`, the MIC was determined as 25 mg/L (≈ 62.3 µM) in assay [1]; 25 mg/L (≈ 62.3 µM) in assay [2]; 50 mg/L (≈ 125 µM) in assay [3]; 50 mg/L (≈ 125 µM) in assay [5]; 25 mg/L (≈ 62.3 µM) in assay [6]; 50 mg/L (≈ 125 µM) in [8]. The MIC in assay [9] was 50 mg/L (≈ 125 µM); in assay [10], 25 mg/L (≈ 62.3 µM); in assay [11], 25 mg/L (≈ 62.3 µM); in assay [12], 50 mg/L (≈ 125 µM); in [14] it was 50 mg/L (≈ 125 µM); in assay [16] it was 50 mg/L (≈ 125 µM). In addition, the IC50 was found to be 18.1 µM in [4], 6.95 µM in assay [7], 20.3 µM in assay [13] and 38.9 µM in assay [15].

For orientation: IC50 means the concentration needed to halve the response being measured. Higher therefore signals weaker potency.
